Data from ChEMBL document CHEMBL1158162, “Identifying structural features on 1,1-diphenyl-hexahydro-oxazolo[3,4-a]pyrazin-3-ones critical for Neuropeptide S antagonist activity” (2008).

Experiments:
[1] = Antagonist activity at NPS Ile107 mutant receptor expressed in RD-HGA16 cells assessed by calcium mobilization by FlexStation assay; format: functional
Procedure, shortened: (§1)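 Cells loaded with calcium3 dye for 1 h; calcium mobilization read on FlexStation. Compounds tested separately for intrinsic activity and for inhibition of NPS. Ke from an 8-point half-log NPS concentration-response run with and without one compound concentration, at least two concentrations giving at least four-fold rightward EC50 shift; Ke = [L]/(DR-1). Mean ± SE, at least three independent experiments.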

[2] = tested on: RD-HGA16; experiment: Ratio of Ke for NPS Asn107 mutant receptor to Ke for NPS Ile107 mutant receptor expressed in RD-HGA16 cells; format: cell-based
[3] = Antagonist activity at NPS Asn107 mutant receptor expressed in RD-HGA16 cells assessed by calcium mobilization by FlexStation assay; format: functional; procedure, shortened: as §1
[4] = Antagonist activity at NPS Ile107 mutant receptor expressed in RD-HGA16 cells; format: functional; procedure, shortened: as §1
[5] = Antagonist activity at NPS Asn107 mutant receptor expressed in RD-HGA16 cells; format: functional; procedure, shortened: as §1

| SMILES | Ke [1] | Ratio Ke [2] | Ke [3] | Kb ([1]; RD-HGA16) | Kb [4] | Kb ([3]; RD-HGA16) | Kb [5] |
| --- | --- | --- | --- | --- | --- | --- | --- |
| N[C@H](Cc1ccccc1)C(=O)N1CCN2C(=O)OC(c3ccccc3)(c3ccccc3)C2C1 (stereo partly specified) | 911 nM | 5.1 | 4640 nM |  |  |  |  |
| O=C(O)CNC(=O)N1CCN2C(=O)OC(c3ccccc3)(c3ccccc3)C2C1 (stereo unspecified) | > 4000 nM |  | > 4000 nM |  |  |  |  |
| O=C(NCCc1ccc(F)cc1)N1CCN2C(=O)OC(c3ccccc3)(c3ccccc3)C2C1 (stereo unspecified) | 321 nM | 1 | 326 nM |  |  |  |  |
| O=C(NCCCc1ccccc1)N1CCN2C(=O)OC(c3ccccc3)(c3ccccc3)C2C1 (stereo unspecified) | 309 nM | 1.3 | 417 nM |  |  |  |  |
| C[C@@H](NC(=O)N1CCN2C(=O)OC(c3ccccc3)(c3ccccc3)C2C1)c1ccccc1 (stereo partly specified) | 317 nM | 0.7 | 229 nM |  |  |  |  |
| CN(Cc1ccc(F)cc1)C(=O)N1CCN2C(=O)OC(c3ccccc3)(c3ccccc3)C2C1 (stereo unspecified) | 214 nM | 2.8 | 588 nM |  |  |  |  |
| O=C(NCCc1ccc2c(c1)OCO2)N1CCN2C(=O)OC(c3ccccc3)(c3ccccc3)C2C1 (stereo unspecified) | 567 nM | 1.2 | 690 nM |  |  |  |  |
| O=C1OC(c2ccccc2)(c2ccccc2)C2CN(C(=S)NCCN3CCOCC3)CCN12 (stereo unspecified) | 3760 nM | 0.7 | 2560 nM |  |  |  |  |
| O=C(NCc1ccc(F)cc1)N1CCN2C(=O)OC(c3ccccc3)(c3ccccc3)C2C1 (stereo unspecified) | 13.7 nM | 3.8 | 52 nM | 27.9 nM | 27.9 nM | 16.9 nM | 16.9 nM |
| CN1CCN2C(=O)OC(c3ccccc3)(c3ccccc3)C2C1 (stereo unspecified) | > 4000 nM |  | > 4000 nM |  |  |  |  |
| O=C(NCCN1CCCCC1)N1CCN2C(=O)OC(c3ccccc3)(c3ccccc3)C2C1 (stereo unspecified) | 109 nM | 4.5 | 490 nM |  |  |  |  |
| O=C(NCc1ccccc1)N1CCN2C(=O)OC(c3ccccc3)(c3ccccc3)C2C1 (stereo unspecified) | 9.9 nM | 4.8 | 47 nM |  | 32.6 nM |  | 21.7 nM |
| CCOC(=O)CNC(=O)N1CCN2C(=O)OC(c3ccccc3)(c3ccccc3)C2C1 (stereo unspecified) | 726 nM | 1.7 | 1260 nM |  |  |  |  |
| O=C(OCc1ccccc1)N1CCN2C(=O)OC(c3ccccc3)(c3ccccc3)C2C1 (stereo unspecified) | 354 nM | 1 | 353 nM |  |  |  |  |
| O=C(CCc1ccc(F)cc1)N1CCN2C(=O)OC(c3ccccc3)(c3ccccc3)C2C1 (stereo unspecified) | 339 nM | 1.4 | 460 nM |  |  |  |  |
| O=C1OC(c2ccccc2)(c2ccccc2)C2CN(CCCCc3ccc(F)cc3)CCN12 (stereo unspecified) | 1110 nM | 1 | 1100 nM |  |  |  |  |
| O=C(NCCCCc1ccccc1)N1CCN2C(=O)OC(c3ccccc3)(c3ccccc3)C2C1 (stereo unspecified) | 537 nM | 0.8 | 437 nM |  |  |  |  |
| O=C(COc1ccc(F)cc1)N1CCN2C(=O)OC(c3ccccc3)(c3ccccc3)C2C1 (stereo unspecified) | 244 nM | 1.1 | 267 nM |  |  |  |  |
| O=C1OC(c2ccccc2)(c2ccccc2)C2CN(C(=S)NCCN3CCCCC3)CCN12 (stereo unspecified) | 280 nM | 1.3 | 354 nM |  |  |  |  |
